These results are taken from ChEMBL document CHEMBL5154895, “Mechanistic Studies and In Vivo Efficacy of an Oxadiazole-Containing Antibiotic” (J Med Chem, 2022).

For series [1], the system named is Staphylococcus aureus. Nature of the series: Downregulation of EssB protein expression in Staphylococcus aureus assessed as log2 of fold change in protein level measured after 2 hrs by LC-MS/MS analysis relative to control. In kind it is functional. An outline of the steps: (§1)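 S. aureus ATCC 25923 at OD600 0.6 was treated with compound or DMSO for 2 h at 37 °C, normalised to OD600 1.1, and washed in PBS. Cells were pressure-lysed in 100 mM ammonium bicarbonate, then acetone-precipitated, reduced with DTT, alkylated with iodoacetamide, and digested with trypsin/Lys-C. Peptides were desalted and run on LC-MS/MS. Label-free quantitation used proteins present in all 3 samples, filtered at p<0.05 against DMSO.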

Series [2] relates to Staphylococcus aureus. Nature of the series: Antibacterial activity against Staphylococcus aureus MRSA ATCC 33592 assessed as inhibition of bacterial growth incubated for 18 to 20 hrs by broth microdilution method. The series is classed as functional. To be noted: time 18-20 hrs. The procedure, abridged: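 Broth microdilution per CLSI. Inoculum at 0.5 McFarland, diluted in cation-adjusted Mueller Hinton broth to about 5 × 10^5 CFU/mL. Serial compound dilutions incubated aerobically at 37° C for 18–20 hours. MIC taken as the lowest concentration completely inhibiting visible growth.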
On the technique in general: Broth dilution looks for growth in wells or tubes with falling amounts of substance.

The test system of series [3] is Staphylococcus aureus. Nature of the series: Antibacterial activity against methicillin-sensitive Staphylococcus aureus NRS 107 assessed as inhibition of bacterial growth incubated for 18 to 20 hrs by broth microdilution method. To be noted: time 18-20 hrs. In kind it is functional. An outline of the steps: (§2)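 Broth microdilution per CLSI. Inoculum was set to 0.5 McFarland and diluted in CAMHB to about 5×10^5 CFU/mL. Serial dilutions of agent were incubated aerobically at 37 °C for 18–20 h. MIC was read visually as the lowest concentration with complete growth inhibition.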

Series [4] has as its system Staphylococcus aureus. Nature of the series: Antibacterial activity against vancomycin-resistant Staphylococcus aureus 10 assessed as inhibition of bacterial growth incubated for 18 to 20 hrs by broth microdilution method. The series is classed as functional. To be noted: time 18-20 hrs. An outline of the steps:
as §2

The subject of series [5] is Streptococcus pneumoniae. Nature of the series: Antibacterial activity against […] ATCC 700677 assessed as inhibition of bacterial growth incubated for 18 to 20 hrs by broth microdilution method. In kind it is functional. To be noted: time 18-20 hrs. An outline of the steps: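 Broth microdilution per CLSI. S. pneumoniae was diluted to about 5×10^5 CFU/mL in TSB and incubated with serial dilutions of agent at 37 °C for 18–20 h under 5% CO2. MIC was read visually as the lowest concentration completely inhibiting growth.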

Series [6] has as its system Enterococcus faecium. Nature of the series: Antibacterial activity against vancomycin-resistant Enterococcus faecium ATCC 700221 assessed as inhibition of bacterial growth incubated for 18 to 20 hrs by broth microdilution method. In kind it is functional. To be noted: time 18-20 hrs. The procedure, abridged: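 Broth microdilution per CLSI. Enterococci were diluted to about 5×10^5 CFU/mL in TSB and incubated aerobically with serial dilutions of agent at 37 °C for 18–20 h. MIC was read visually as the lowest concentration with no visible growth.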

For series [7], the system named is Staphylococcus aureus. Put plainly: Downregulation of SdrD protein expression in Staphylococcus aureus assessed as log2 of fold change in protein level measured after 2 hrs by LC-MS/MS analysis relative to control. In kind it is functional. The procedure, abridged: as §1
Series [8] concerns Staphylococcus aureus. Put plainly: Downregulation of DapE protein expression in Staphylococcus aureus assessed as log2 of fold change in protein level measured after 2 hrs by LC-MS/MS analysis relative to control. The series is classed as functional. An outline of the steps:
as §1

For series [9], the system named is Staphylococcus aureus. Nature of the series: Upregulation of Bsh protein expression in Staphylococcus aureus assessed as log2 of fold change in protein level measured after 2 hrs by LC-MS/MS analysis relative to control. The series is classed as functional. An outline of the steps: (§3)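 S. aureus ATCC 25923 at OD600 0.6 exposed to compound or DMSO control for 2 h at 37°C, normalized to OD600 1.1 and PBS-washed. Cells were pressure-cycling lysed in 100 mM ammonium bicarbonate, and 50 μg protein was acetone-precipitated, reduced and alkylated, then Trypsin/Lys-C digested and C18-desalted. About 1 μg peptides went to LC-MS/MS. Label-free quantitation kept proteins present in all 3 samples, filtered at p <0.05.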

Series [10] concerns Staphylococcus aureus. Nature of the series: Upregulation of TraG protein expression in Staphylococcus aureus assessed as log2 of fold change in protein level measured after 2 hrs by LC-MS/MS analysis relative to control. The series is classed as functional. The procedure, abridged: as §3
For series [11], the system named is Staphylococcus aureus. Put plainly: Upregulation of IsdI protein expression in Staphylococcus aureus assessed as log2 of fold change in protein level measured after 2 hrs by LC-MS/MS analysis relative to control. The series is classed as functional. An outline of the steps:
as §3

In series [12] the test system is Staphylococcus aureus. Put plainly: Downregulation of PgsA gene expression in Staphylococcus aureus ATCC 25923 assessed as reduction in […] at 0.25 ug/ml incubated for 2 hrs by RT-PCR analysis. The series is classed as functional. To be noted: dose 0.25 µg/ml. An outline of the steps: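 S. aureus ATCC 25923 at OD600 0.6 was treated in triplicate with 0.25 μg/mL compound or DMSO for 2 h at 37 °C and pelleted. Total RNA was analysed by real-time RT-PCR with pgsA primers, normalised to 16S rRNA. Significance was tested by Student's t-test.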

For series [13], the system named is Mus musculus. Put plainly: Acceleration of wound healing in methicillin-resistant Staphylococcus aureus USA300 infected Balb/c mouse model assessed as reduction in TNF-alpha level in skin wounds administered topically twice daily 2 days post infection and measured after 5 days post compound treatment. In kind it is functional, organism-based. To be noted: time 5.0 day. The procedure, abridged:
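Mice had two 6-mm dorsal excisional wounds, each infected with 20 μL of 4.2×10^9 CFU/mL MRSA USA300 and covered with Tegaderm. Treatment began 2 days after infection (n=5 per group): 2% compound in petroleum jelly applied topically twice daily for 5 days. Right-wound homogenates in PBS were centrifuged, supernatants pooled per group, and protein normalised by BCA. Cytokines were measured by mouse cytokine array (pg/mL).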

For series [14], the system named is Staphylococcus aureus. Put plainly: Downregulation of aureolysin protein expression in Staphylococcus aureus measured after 2 hrs by LC-MS/MS analysis. The series is classed as functional. The procedure, abridged:
as §1

Series [15] is described as follows: Toxicity in Balb/c mouse infected with methicillin-resistant Staphylococcus aureus USA300 assessed as hemorrhage administered topically twice daily 2 days post infection and measured after 5 days post compound treatment by H and E staining based histopathological analysis. To be noted: in vivo, topical_or_ocular, 120 h, time 5 day. An outline of the steps:
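MRSA USA300-infected punch wounds in mice, n=5. Topical 2% agent or petroleum jelly vehicle twice daily from day 2 for 5 days. The left wound was formalin-fixed, cut into 4-μm sections and H&E-stained. Whole slides were scanned and assessed by a board-certified veterinary pathologist for necrosis, inflammation, haemorrhage and related features.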

The test system of series [16] is Staphylococcus aureus. Nature of the series: Upregulation of 23S rRNA (pseudouridine(1915)-N(3))-methyltransferase RImH expression in Staphylococcus aureus measured after 2 hrs by LC-MS/MS analysis. In kind it is functional. The procedure, abridged: as §3
Series [17] concerns Staphylococcus aureus. Nature of the series: Upregulation of CHAP domain-containing protein expression in Staphylococcus aureus measured after 2 hrs by LC-MS/MS analysis. The series is classed as functional. An outline of the steps: as §3
Series [18] has as its system Staphylococcus aureus. Nature of the series: Upregulation of heme uptake system protein IsdE expression in Staphylococcus aureus measured after 2 hrs by LC-MS/MS analysis. In kind it is functional. The procedure, abridged:
as §3

The subject of series [19] is Staphylococcus aureus. Nature of the series: Upregulation of siderophore biosynthesis protein SbnC expression in Staphylococcus aureus measured after 2 hrs by LC-MS/MS analysis. The series is classed as functional. The procedure, abridged:
as §3

In series [20] the test system is Staphylococcus aureus. Nature of the series: Downregulation of molybdenum ABC transporter ATP-binding protein expression in Staphylococcus aureus measured after 2 hrs by LC-MS/MS analysis. In kind it is functional. An outline of the steps:
as §3

For series [21], the system named is Staphylococcus aureus. Nature of the series: Downregulation of sodium ABC transporter permease protein expression in Staphylococcus aureus measured after 2 hrs by LC-MS/MS analysis. The series is classed as functional. An outline of the steps:
as §3

Series [22] deals with Staphylococcus aureus. Nature of the series: Downregulation of sodium ABC transporter ATP-binding protein expression in Staphylococcus aureus measured after 2 hrs by LC-MS/MS analysis. In kind it is functional. The procedure, abridged:
as §3

The subject of series [23] is Staphylococcus aureus. Nature of the series: Downregulation of ortho-poxovirus protein expression in Staphylococcus aureus measured after 2 hrs by LC-MS/MS analysis. The series is classed as functional. An outline of the steps: as §3

As usually defined, the MIC is the lowest concentration that inhibits growth of the organism.

Structures are written as SMILES. Values after ≈ are worked out from the molar mass of the structure shown. Active and inactive are the calls of the source. No cut-off for these calls is given here.

As for `CC1CC(C)CN(S(=O)(=O)c2ccc(C(=O)Nc3nnc(-c4ccc(C(F)(F)F)cc4)o3)cc2)C1` (stereo not drawn), the log2FC in [1] is -3.3; in series [7], -2; in [8] it was -3.3; in series [9] it was 3.6; in series [10], 2; in series [11], 3.2. The minimum inhibitory concentration (MIC) in series [2] was 0.25 µg/mL (≈ 0.492 µM); in series [3] it was 0.25 µg/mL (≈ 0.492 µM); in [4], 0.25 µg/mL (≈ 0.492 µM); in series [5], 0.06 µg/mL (≈ 0.118 µM); in series [6] it was 0.25 µg/mL (≈ 0.492 µM). Besides, the result in series [12], in series [13], in series [14], in [16], in series [17] and in [18] was Active. For the same molecule, the result in series [19], in [20], in series [21], in series [22] and in series [23] was Active. For the same molecule, the Activity result in series [15] is recorded as “Toxic”.
